From ChEMBL document CHEMBL2407081, “Discovery of potent, isoform-selective inhibitors of histone deacetylase containing chiral heterocyclic capping groups and a N-(2-aminophenyl)benzamide binding unit” (J Med Chem, 2013)
Activity calls are given as the source filed them. No cut-off for these calls is given here.

Legend:
[1] = target: Histone deacetylase 3/NCoR1 (Homo sapiens) (UniProt O15379+O75376); experiment: Competitive inhibition of recombinant HDAC3-NCoR1 (unknown origin) assessed as fast tight binding at 0.016 to 1 uM; format: protein-complex assay
[2] = target: T1, Histone deacetylase 8 (Homo sapiens, UniProt Q9BY41); experiment: Inhibition of recombinant HDAC8 (unknown origin) expressed in Escherichia coli BL21 using MAL as substrate incubated for 15 mins prior to substrate addition measured after 60 mins by fluorescence plate reader analysis
T1 sequence (Q9BY41 whole entry): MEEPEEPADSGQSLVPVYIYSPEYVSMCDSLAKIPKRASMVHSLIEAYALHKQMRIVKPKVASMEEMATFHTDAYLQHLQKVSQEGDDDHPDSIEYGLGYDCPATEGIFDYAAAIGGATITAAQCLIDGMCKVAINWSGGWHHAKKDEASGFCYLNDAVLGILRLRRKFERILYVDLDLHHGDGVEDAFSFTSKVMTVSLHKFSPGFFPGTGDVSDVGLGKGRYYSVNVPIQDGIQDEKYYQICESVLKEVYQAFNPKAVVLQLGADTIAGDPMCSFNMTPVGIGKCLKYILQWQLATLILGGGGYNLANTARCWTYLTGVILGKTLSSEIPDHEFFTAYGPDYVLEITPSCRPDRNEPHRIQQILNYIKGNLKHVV

[3] = target: Histone deacetylase 3/NCoR1 (Homo sapiens, UniProt O15379); experiment: Inhibition of recombinant HDAC3-NCoR1 (unknown origin) using MAL as substrate incubated for 3 hrs prior to substrate addition measured after 60 mins by fluorescence plate reader analysis; format: protein-complex assay
Histone deacetylase 3/NCoR1, sequence (O15379 whole entry): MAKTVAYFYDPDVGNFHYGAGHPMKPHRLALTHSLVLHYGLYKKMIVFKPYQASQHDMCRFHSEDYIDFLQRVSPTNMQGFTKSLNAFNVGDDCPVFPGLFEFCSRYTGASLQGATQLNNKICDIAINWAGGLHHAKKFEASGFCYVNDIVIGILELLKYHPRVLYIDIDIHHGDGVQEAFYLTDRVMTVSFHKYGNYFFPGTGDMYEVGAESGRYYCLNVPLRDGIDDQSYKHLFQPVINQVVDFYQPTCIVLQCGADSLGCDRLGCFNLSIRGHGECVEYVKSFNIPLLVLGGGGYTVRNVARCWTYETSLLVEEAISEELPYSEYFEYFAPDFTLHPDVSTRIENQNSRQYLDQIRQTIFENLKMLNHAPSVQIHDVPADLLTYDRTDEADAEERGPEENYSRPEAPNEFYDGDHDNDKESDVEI
Histone deacetylase 3/NCoR1, sequence (O75376 whole entry, further chain): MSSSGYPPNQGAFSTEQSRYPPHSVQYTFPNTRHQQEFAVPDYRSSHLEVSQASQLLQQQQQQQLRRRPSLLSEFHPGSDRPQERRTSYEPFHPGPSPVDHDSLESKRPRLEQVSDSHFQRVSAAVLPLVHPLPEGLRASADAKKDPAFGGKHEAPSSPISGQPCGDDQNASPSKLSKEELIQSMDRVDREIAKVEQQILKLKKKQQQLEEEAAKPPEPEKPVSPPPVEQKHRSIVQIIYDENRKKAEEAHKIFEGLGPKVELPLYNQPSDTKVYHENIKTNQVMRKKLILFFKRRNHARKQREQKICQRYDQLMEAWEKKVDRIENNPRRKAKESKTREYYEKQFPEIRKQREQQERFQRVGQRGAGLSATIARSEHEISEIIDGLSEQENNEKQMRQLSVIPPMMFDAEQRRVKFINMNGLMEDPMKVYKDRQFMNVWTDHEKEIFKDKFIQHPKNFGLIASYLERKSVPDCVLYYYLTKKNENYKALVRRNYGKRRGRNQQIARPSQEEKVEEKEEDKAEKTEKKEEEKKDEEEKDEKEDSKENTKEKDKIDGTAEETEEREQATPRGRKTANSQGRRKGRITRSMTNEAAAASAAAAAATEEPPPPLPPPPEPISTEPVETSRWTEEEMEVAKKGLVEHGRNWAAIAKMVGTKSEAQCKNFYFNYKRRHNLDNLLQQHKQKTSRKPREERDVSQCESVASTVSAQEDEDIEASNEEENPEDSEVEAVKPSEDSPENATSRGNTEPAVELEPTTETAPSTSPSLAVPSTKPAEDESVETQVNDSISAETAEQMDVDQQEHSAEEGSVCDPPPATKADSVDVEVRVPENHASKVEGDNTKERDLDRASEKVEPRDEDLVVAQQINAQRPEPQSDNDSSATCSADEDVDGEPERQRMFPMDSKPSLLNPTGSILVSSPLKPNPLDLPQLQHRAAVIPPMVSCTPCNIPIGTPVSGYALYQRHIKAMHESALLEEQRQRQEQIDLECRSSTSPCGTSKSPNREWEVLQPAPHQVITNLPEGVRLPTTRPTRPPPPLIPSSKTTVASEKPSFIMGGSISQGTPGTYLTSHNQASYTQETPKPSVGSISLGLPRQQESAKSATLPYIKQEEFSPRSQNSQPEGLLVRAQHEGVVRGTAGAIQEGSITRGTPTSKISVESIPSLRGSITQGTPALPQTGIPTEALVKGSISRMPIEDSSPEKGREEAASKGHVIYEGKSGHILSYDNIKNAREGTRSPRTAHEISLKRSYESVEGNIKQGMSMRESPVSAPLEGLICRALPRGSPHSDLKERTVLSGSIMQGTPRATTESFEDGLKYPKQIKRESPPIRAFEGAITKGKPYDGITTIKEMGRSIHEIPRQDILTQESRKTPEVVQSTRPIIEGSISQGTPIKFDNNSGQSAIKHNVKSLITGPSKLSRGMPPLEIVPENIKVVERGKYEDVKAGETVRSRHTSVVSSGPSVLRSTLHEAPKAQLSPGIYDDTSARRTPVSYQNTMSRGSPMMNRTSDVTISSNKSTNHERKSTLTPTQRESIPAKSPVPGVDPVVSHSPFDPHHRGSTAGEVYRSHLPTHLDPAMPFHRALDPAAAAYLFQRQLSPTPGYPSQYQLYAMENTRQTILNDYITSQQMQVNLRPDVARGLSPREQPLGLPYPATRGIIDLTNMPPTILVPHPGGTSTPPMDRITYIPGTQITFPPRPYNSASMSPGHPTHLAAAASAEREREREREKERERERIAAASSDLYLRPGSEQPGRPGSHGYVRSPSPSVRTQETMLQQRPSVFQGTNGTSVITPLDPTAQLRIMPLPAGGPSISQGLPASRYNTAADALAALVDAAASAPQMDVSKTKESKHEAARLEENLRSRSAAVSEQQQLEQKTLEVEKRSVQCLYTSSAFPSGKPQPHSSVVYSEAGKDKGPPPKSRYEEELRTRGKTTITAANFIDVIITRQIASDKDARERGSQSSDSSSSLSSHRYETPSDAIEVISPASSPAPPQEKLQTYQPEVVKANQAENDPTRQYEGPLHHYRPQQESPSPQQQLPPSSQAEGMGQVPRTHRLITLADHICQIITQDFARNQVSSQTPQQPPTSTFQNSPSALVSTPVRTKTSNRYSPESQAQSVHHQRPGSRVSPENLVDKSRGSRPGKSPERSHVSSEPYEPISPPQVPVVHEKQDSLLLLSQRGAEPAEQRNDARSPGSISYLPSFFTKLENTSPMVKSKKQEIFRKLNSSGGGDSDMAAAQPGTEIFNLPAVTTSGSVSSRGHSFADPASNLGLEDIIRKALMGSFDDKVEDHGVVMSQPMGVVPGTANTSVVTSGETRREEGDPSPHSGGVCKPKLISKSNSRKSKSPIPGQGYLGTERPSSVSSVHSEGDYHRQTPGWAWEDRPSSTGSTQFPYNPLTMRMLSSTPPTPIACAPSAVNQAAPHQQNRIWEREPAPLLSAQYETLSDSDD

[4] = target: Histone deacetylase 2 (Homo sapiens, UniProt Q92769); experiment: Inhibition of recombinant His-tagged HDAC2 (1 to 488) (unknown origin) using MAL as substrate incubated for 3 hrs prior to substrate addition measured after 60 mins by fluorescence plate reader analysis
Histone deacetylase 2, sequence (Q92769 whole entry): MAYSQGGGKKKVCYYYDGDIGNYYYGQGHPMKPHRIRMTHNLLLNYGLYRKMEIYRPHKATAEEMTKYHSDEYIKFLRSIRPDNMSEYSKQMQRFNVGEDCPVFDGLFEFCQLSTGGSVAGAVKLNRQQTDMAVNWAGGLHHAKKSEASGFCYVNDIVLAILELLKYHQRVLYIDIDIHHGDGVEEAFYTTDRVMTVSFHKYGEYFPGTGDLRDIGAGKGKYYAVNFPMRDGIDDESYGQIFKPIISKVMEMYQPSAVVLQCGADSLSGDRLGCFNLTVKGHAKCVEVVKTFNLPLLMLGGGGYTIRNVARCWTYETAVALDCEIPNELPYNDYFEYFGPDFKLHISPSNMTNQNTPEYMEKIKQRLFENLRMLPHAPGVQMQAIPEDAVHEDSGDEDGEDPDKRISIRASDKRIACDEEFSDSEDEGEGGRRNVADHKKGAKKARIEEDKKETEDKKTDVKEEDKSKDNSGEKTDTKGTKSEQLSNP

[5] = target: T2, Protein deacetylase HDAC6 (Homo sapiens, UniProt Q9UBN7); experiment: Inhibition of recombinant His-tagged HDAC6 (unknown origin) using Fluor-de-Lys SIRT1 as substrate incubated for 3 hrs prior to substrate addition measured after 60 mins by fluorescence plate reader analysis
T2 sequence (Q9UBN7 whole entry): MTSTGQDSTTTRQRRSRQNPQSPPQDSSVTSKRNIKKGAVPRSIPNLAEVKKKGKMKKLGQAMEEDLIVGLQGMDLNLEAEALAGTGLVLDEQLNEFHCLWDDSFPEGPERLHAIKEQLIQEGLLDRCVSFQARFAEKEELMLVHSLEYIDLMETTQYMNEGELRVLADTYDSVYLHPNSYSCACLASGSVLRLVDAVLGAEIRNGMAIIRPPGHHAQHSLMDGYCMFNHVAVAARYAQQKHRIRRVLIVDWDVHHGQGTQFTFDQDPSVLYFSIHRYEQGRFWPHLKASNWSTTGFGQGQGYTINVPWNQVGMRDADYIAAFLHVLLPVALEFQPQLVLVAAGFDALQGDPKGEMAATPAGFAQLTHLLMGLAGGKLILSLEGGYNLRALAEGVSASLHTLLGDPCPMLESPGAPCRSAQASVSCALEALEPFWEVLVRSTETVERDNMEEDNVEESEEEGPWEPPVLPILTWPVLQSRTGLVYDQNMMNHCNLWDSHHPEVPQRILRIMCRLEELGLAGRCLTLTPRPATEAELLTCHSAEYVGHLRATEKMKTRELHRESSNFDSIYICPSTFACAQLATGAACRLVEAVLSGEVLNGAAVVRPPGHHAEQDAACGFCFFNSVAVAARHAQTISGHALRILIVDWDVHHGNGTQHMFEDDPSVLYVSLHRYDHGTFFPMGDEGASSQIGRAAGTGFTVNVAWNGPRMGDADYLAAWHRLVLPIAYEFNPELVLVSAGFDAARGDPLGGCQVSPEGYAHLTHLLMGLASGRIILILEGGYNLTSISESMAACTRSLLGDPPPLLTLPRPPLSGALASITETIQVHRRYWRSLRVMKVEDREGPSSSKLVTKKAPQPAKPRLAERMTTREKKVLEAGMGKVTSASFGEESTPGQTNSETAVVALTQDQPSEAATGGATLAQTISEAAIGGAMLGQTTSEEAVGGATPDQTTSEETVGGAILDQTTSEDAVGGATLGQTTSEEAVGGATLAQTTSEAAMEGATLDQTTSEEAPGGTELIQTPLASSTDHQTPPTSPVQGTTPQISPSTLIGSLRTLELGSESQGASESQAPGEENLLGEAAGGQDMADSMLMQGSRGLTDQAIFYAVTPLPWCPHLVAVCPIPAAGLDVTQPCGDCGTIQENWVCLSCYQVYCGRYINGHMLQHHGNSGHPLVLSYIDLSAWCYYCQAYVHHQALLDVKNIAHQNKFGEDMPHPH

[6] = target: Histone deacetylase 1 (Homo sapiens, UniProt Q13547); experiment: Inhibition of recombinant C-terminal FLAG-tagged HDAC1 (unknown origin) expressed in Escherichia coli BL21 using MAL as substrate incubated for 1 hr prior to substrate addition measured after 60 mins by fluorescence plate reader analysis
Histone deacetylase 1, sequence (Q13547 whole entry): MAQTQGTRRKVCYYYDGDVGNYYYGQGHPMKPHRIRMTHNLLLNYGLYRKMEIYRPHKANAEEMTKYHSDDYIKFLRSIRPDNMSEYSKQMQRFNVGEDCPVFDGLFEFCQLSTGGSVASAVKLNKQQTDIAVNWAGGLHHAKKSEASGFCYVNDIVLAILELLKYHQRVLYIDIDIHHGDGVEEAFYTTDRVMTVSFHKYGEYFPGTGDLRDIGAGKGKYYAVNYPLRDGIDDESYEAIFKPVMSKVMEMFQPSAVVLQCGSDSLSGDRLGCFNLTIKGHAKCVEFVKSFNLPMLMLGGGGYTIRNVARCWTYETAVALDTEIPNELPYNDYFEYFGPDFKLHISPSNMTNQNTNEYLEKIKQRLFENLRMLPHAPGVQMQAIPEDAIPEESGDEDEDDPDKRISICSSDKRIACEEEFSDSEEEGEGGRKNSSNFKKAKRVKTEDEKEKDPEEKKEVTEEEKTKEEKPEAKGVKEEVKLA

[7] = test system: Jurkat; experiment: Induction of apoptosis in human Jurkat cells assessed as PARP cleavage at 1 to 10 uM after 24 hrs by Western blot analysis; format: functional, cell-based
[8] = test system: HeLa; experiment: Induction of apoptosis in human HeLa cells assessed as PARP cleavage at 1 to 10 uM after 24 hrs by Western blot analysis; format: functional, cell-based
[9] = test system: HeLa; experiment: Cell cycle arrest in human HeLa cells assessed as accumulation at G2/M phase at 10 uM after 24 hrs by FITC/propidium iodide staining-based FACS flow cytometric analysis; format: functional
Method in brief: (§1)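 HeLa and Jurkat human cells were cultured for 24 h with compound at two concentrations. The control was an equal volume of the DMSO diluent. Cellular DNA and protein content were then measured by flow cytometry, and the percentage of cells in sub-G1, G0/G1, S and G2/M was read out.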

[10] = test system: Jurkat; experiment: Cell cycle arrest in human Jurkat cells assessed as accumulation at G2/M phase at 1 uM after 24 hrs by FITC/propidium iodide staining-based FACS flow cytometric analysis (reference value: 14.4%); format: functional; method in brief: as §1
[11] = test system: Jurkat; experiment: Cell cycle arrest in human Jurkat cells assessed as accumulation at S phase at 1 uM after 24 hrs by FITC/propidium iodide staining-based FACS flow cytometric analysis (reference value: 22.3%); format: functional; method in brief: as §1
[12] = test system: Jurkat; experiment: Cell cycle arrest in human Jurkat cells assessed as accumulation at G0/G1 phase at 1 uM after 24 hrs by FITC/propidium iodide staining-based FACS flow cytometric analysis (reference value: 55.5%); format: functional; method in brief: as §1
[13] = test system: Jurkat; experiment: Cell cycle arrest in human Jurkat cells assessed as accumulation at sub-G1 phase at 1 uM after 24 hrs by FITC/propidium iodide staining-based FACS flow cytometric analysis (reference value: 6.8%); format: functional; method in brief: as §1
[14] = test system: Jurkat; experiment: Cell cycle arrest in human Jurkat cells assessed as accumulation at G2/M phase at 10 uM after 24 hrs by FITC/propidium iodide staining-based FACS flow cytometric analysis (reference value: 13.2%); format: functional; method in brief: as §1
[15] = test system: Jurkat; experiment: Cell cycle arrest in human Jurkat cells assessed as accumulation at S phase at 10 uM after 24 hrs by FITC/propidium iodide staining-based FACS flow cytometric analysis (reference value: 15.3%); format: functional; method in brief: as §1
[16] = test system: Jurkat; experiment: Cell cycle arrest in human Jurkat cells assessed as accumulation at G0/G1 phase at 10 uM after 24 hrs by FITC/propidium iodide staining-based FACS flow cytometric analysis (reference value: 69.5%); format: functional; method in brief: as §1
[17] = test system: Jurkat; experiment: Cell cycle arrest in human Jurkat cells assessed as accumulation at sub-G1 phase at 10 uM after 24 hrs by FITC/propidium iodide staining-based FACS flow cytometric analysis (reference value: 2%); format: functional; method in brief: as §1
[18] = test system: MCF7; experiment: Cytotoxicity against human MCF7 cells assessed as growth inhibition by measuring cellular ATP level after 72 hrs by cell-titer glo assay; format: functional, cell-based; settings: MCF7, 72 h
[19] = test system: DU-145; experiment: Cytotoxicity against human DU145 cells assessed as growth inhibition by measuring cellular ATP level after 72 hrs by cell-titer glo assay; format: functional, cell-based; settings: DU-145, 72 h
[20] = test system: HCT-116; experiment: Cytotoxicity against human HCT116 cells assessed as growth inhibition by measuring cellular ATP level after 72 hrs by cell-titer glo assay; format: functional, cell-based; settings: HCT-116, 72 h
[21] = test system: A549; experiment: Cytotoxicity against human A549 cells assessed as growth inhibition by measuring cellular ATP level after 72 hrs by cell-titer glo assay; format: functional, cell-based; settings: A549, 72 h

| IC50 [2] [nM] | IC50 [3] [nM] | IC50 [4] [nM] | IC50 [5] [nM] | SMILES | Activity [7] | Activity [8] | Activity [10] [%] | Activity [11] [%] | Activity [12] [%] | Activity [13] [%] | Activity [14] [%] | Activity [15] [%] | Activity [16] [%] | Activity [17] [%] | IC50 [18] [nM] | IC50 [19] [nM] | IC50 [20] [nM] | IC50 [21] [nM] | further results |
| --- | --- | --- | --- | --- | --- | --- | --- | --- | --- | --- | --- | --- | --- | --- | --- | --- | --- | --- | --- |
| 410 | 31 | 219 | 42 | O=C(NO)c1ccc(CNc2nccc(-c3cccnc3)n2)cc1 | – | – | – | – | – | – | – | – | – | – | – | – | – | – | inhibition [1]: Active |
| 8000 | 14 | 56 | > 20000 | Nc1ccccc1NC(=O)c1ccc(CNC2=NC(=O)C(c3ccccc3)N2)cc1 (racemic) | Active | inactive | 15.1 | 22.3 | 55.2 | 7.4 | 10.7 | 20.7 | 65.5 | 3.1 | 30100 | > 50000 | 18200 | > 50000 | IC50 [6]: 350 nM; Activity [9]: Active |
| – | – | – | – | Nc1ccccc1NC(=O)c1ccc(CNc2nccc(-c3cccnc3)n2)cc1 [MOCETINOSTAT] | Active | inactive | 10.2 | 8.7 | 39.8 | 41.3 | 24 | 32.4 | 26.2 | 17.4 | 1260 | 2060 | 700 | 1730 | – |
